In test [1] the test system is T47D. Nature of the test: Inhibition of PR-A gene expression in human T47D cells at 25 nM by syber green assay. The class given is functional. The method, boiled down:
(§1)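 T47D cells plated at 80,000/well without antibiotics two days before Oligofectamine transfection with agRNA duplex (25 or 100 nM final); medium changed at 24 h, harvest day 5 unless stated otherwise. TRIzol total RNA; PR mRNA by real-time PCR with SYBR Green: 50 °C 2 min, 95 °C 10 min, 40 cycles 95 °C 15 s/60 °C 1 min.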

In test [2] the test system is T47D. Nature of the test: Inhibition of PR-A mRNA gene expression in human T47D cells at 100 nM by syber green assay. The class given is functional. An outline of the steps: as §1
Test [3] relates to T47D. The test is described as follows: Inhibition of PR-B mRNA gene expression in human T47D cells at 100 nM by syber green assay. It counts as functional. The method, boiled down: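 T47D cells in RPMI-1640 with 10% FBS, NEAA, insulin, 37 °C, 5% CO2. Plated two days before transfection without antibiotics. Oligofectamine-mediated duplex RNA transfection at 100 nM final, medium changed at 24 h, harvest five days post-transfection. Total RNA extracted with TRIzol. hPR mRNA quantified by SYBR Green qPCR: 50 °C 2 min, 95 °C 10 min, then 40 cycles of 95 °C 15 s / 60 °C 1 min.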

Test [4] relates to T47D. Nature of the test: Inhibition of PR-B gene expression in human T47D cells at 25 nM by syber green assay in presence of 10 nM estradiol. The class given is functional, cell-based.
Test [5] deals with T47D. The test is described as follows: Inhibition of PR-A gene expression in human T47D cells at 25 nM by syber green assay in presence of 10 nM estradiol. The class given is functional, cell-based.
The subject of test [6] is T47D. The test is described as follows: Inhibition of PR-B gene expression in human T47D cells at 25 nM by syber green assay. It counts as functional. An outline of the steps:
as §1

Structures are written as SMILES. Active and inactive are the calls of the source. No cut-off for these calls is given here.

In general, inhibition refers to the change of the read-out against control, counted positive when it falls. As to `Cc1cn(CC(=O)N(CCNC(=O)CN(CCNC(=O)CN(CCNC(=O)CN(CCNC(=O)CN(CCNC(=O)CN(CCNC(=O)CN(CCNC(=O)CN(CCNC(=O)CN(CCNC(=O)CN(CCNC(=O)CN(CCNC(=O)CN(CCNC(=O)CN(CCNC(=O)CN(CCNC(=O)CN(CCNC(=O)CN(CCNC(=O)CN(CCNC(=O)CN(CCNC(=O)CN(CCNC(=O)CN(CCNC(=O)CN)C(=O)Cn2cnc3c(N)ncnc32)C(=O)Cn2cnc3c(=O)[nH]c(N)nc32)C(=O)Cn2cnc3c(=O)[nH]c(N)nc32)C(=O)Cn2ccc(N)nc2=O)C(=O)Cn2cnc3c(=O)[nH]c(N)nc32)C(=O)Cn2ccc(=O)[nH]c2=O)C(=O)Cn2ccc(=O)[nH]c2=O)C(=O)Cn2cnc3c(=O)[nH]c(N)nc32)C(=O)Cn2ccc(=O)[nH]c2=O)C(=O)Cn2ccc(=O)[nH]c2=O)C(=O)Cn2cnc3c(N)ncnc32)C(=O)Cn2cnc3c(=O)[nH]c(N)nc32)C(=O)Cn2cnc3c(N)ncnc32)C(=O)Cn2cnc3c(N)ncnc32)C(=O)Cn2cnc3c(N)ncnc32)C(=O)Cn2cnc3c(=O)[nH]c(N)nc32)C(=O)Cn2ccc(N)nc2=O)C(=O)Cn2ccc(=O)[nH]c2=O)C(=O)Cn2cnc3c(=O)[nH]c(N)nc32)CC(=O)NCCN(CC(=O)NCC(=O)O)C(=O)Cn2cc(C)c(=O)[nH]c2=O)c(=O)[nH]c1=O`, the inhibition at 0.025 µM was found to be 57% in the test with T47D [1] and 73% in the test with T47D [6]. For the same compound, the inhibition at 0.1 µM was found to be 80% with T47D [2] and 99% with T47D [3]. The inhibition result in the test on T47D [4] and in the test with T47D [5] was “Active” throughout.
Turning to `Cc1cn(CC(=O)N(CCNC(=O)CN(CCNC(=O)CN(CCNC(=O)CN(CCNC(=O)CN(CCNC(=O)CN(CCNC(=O)CN(CCNC(=O)CN(CCNC(=O)CN(CCNC(=O)CN(CCNC(=O)CN(CCNC(=O)CN(CCNC(=O)CN(CCNC(=O)CN(CCNC(=O)CN(CCNC(=O)CN(CCNC(=O)CN(CCNC(=O)CN(CCNC(=O)CN(CCNC(=O)CN(CCNC(=O)CN)C(=O)Cn2cnc3c(=O)[nH]c(N)nc32)C(=O)Cn2cnc3c(=O)[nH]c(N)nc32)C(=O)Cn2ccc(N)nc2=O)C(=O)Cn2cnc3c(=O)[nH]c(N)nc32)C(=O)Cn2ccc(=O)[nH]c2=O)C(=O)Cn2ccc(=O)[nH]c2=O)C(=O)Cn2cnc3c(=O)[nH]c(N)nc32)C(=O)Cn2ccc(=O)[nH]c2=O)C(=O)Cn2ccc(=O)[nH]c2=O)C(=O)Cn2cnc3c(N)ncnc32)C(=O)Cn2cnc3c(=O)[nH]c(N)nc32)C(=O)Cn2cnc3c(N)ncnc32)C(=O)Cn2cnc3c(N)ncnc32)C(=O)Cn2cnc3c(N)ncnc32)C(=O)Cn2cnc3c(=O)[nH]c(N)nc32)C(=O)Cn2ccc(N)nc2=O)C(=O)Cn2ccc(=O)[nH]c2=O)C(=O)Cn2cnc3c(=O)[nH]c(N)nc32)C(=O)Cn2ccc(=O)[nH]c2=O)CC(=O)NCCN(CC(=O)NCC(=O)O)C(=O)Cn2cc(C)c(=O)[nH]c2=O)c(=O)[nH]c1=O`, the inhibition at 0.025 µM in the test with T47D [1] and with T47D [6] was less than 20% each time. For the same compound, the inhibition at 0.1 µM in the test on T47D [2] and in the test with T47D [3] was less than 20% in each case. Also, the inhibition result in the test with T47D [4] and with T47D [5] was “Active” throughout.
For `Cc1cn(CC(=O)N(CCNC(=O)CN(CCNC(=O)CN(CCNC(=O)CN(CCNC(=O)CN(CCNC(=O)CN(CCNC(=O)CN(CCNC(=O)CN(CCNC(=O)CN(CCNC(=O)CN(CCNC(=O)CN(CCNC(=O)CN(CCNC(=O)CN(CCNC(=O)CN(CCNC(=O)CN(CCNC(=O)CN(CCNC(=O)CN(CCNC(=O)CN(CCNC(=O)CN(CCNC(=O)CN(CCNC(=O)CN(CCNC(=O)CN)C(=O)Cn2cnc3c(=O)[nH]c(N)nc32)C(=O)Cn2ccc(=O)[nH]c2=O)C(=O)Cn2ccc(N)nc2=O)C(=O)Cn2ccc(=O)[nH]c2=O)C(=O)Cn2cnc3c(=O)[nH]c(N)nc32)C(=O)Cn2cnc3c(=O)[nH]c(N)nc32)C(=O)Cn2ccc(N)nc2=O)C(=O)Cn2ccc(N)nc2=O)C(=O)Cn2cnc3c(N)ncnc32)C(=O)Cn2cnc3c(=O)[nH]c(N)nc32)C(=O)Cn2ccc(=O)[nH]c2=O)C(=O)Cn2ccc(N)nc2=O)C(=O)Cn2ccc(N)nc2=O)C(=O)Cn2cnc3c(N)ncnc32)C(=O)Cn2ccc(N)nc2=O)C(=O)Cn2cnc3c(N)ncnc32)C(=O)Cn2cnc3c(=O)[nH]c(N)nc32)C(=O)Cn2ccc(N)nc2=O)C(=O)Cn2ccc(=O)[nH]c2=O)C(=O)Cn2cc(C)c(=O)[nH]c2=O)CC(=O)O)c(=O)[nH]c1=O`, the inhibition at 0.025 µM stood at 67% with T47D [1] and 73% in the test on T47D [6]. In addition, the inhibition at 0.1 µM was 67% in the test on T47D [2] and 88% in the test with T47D [3]. Also, the inhibition entry in the test on T47D [4] and in the test with T47D [5] was “Active” each time.
In the case of `Cc1cn(CC(=O)N(CCNC(=O)CN(CCNC(=O)CN(CCNC(=O)CN(CCNC(=O)CN(CCNC(=O)CN(CCNC(=O)CN(CCNC(=O)CN(CCNC(=O)CN(CCNC(=O)CN(CCNC(=O)CN(CCNC(=O)CN(CCNC(=O)CN(CCNC(=O)CN(CCNC(=O)CN(CCNC(=O)CN(CCNC(=O)CN(CCNC(=O)CN(CCNC(=O)CN(CCNC(=O)CN(CCNC(=O)CN)C(=O)Cn2cnc3c(=O)[nH]c(N)nc32)C(=O)Cn2ccc(=O)[nH]c2=O)C(=O)Cn2ccc(=O)[nH]c2=O)C(=O)Cn2cnc3c(=O)[nH]c(N)nc32)C(=O)Cn2ccc(=O)[nH]c2=O)C(=O)Cn2ccc(=O)[nH]c2=O)C(=O)Cn2cnc3c(N)ncnc32)C(=O)Cn2cnc3c(=O)[nH]c(N)nc32)C(=O)Cn2cnc3c(N)ncnc32)C(=O)Cn2cnc3c(N)ncnc32)C(=O)Cn2cnc3c(N)ncnc32)C(=O)Cn2cnc3c(=O)[nH]c(N)nc32)C(=O)Cn2ccc(N)nc2=O)C(=O)Cn2ccc(=O)[nH]c2=O)C(=O)Cn2cnc3c(=O)[nH]c(N)nc32)C(=O)Cn2ccc(=O)[nH]c2=O)C(=O)Cn2ccc(N)nc2=O)C(=O)Cn2ccc(=O)[nH]c2=O)C(=O)Cn2cnc3c(=O)[nH]c(N)nc32)CC(=O)NCCN(CC(=O)NCC(=O)O)C(=O)Cn2cc(C)c(=O)[nH]c2=O)c(=O)[nH]c1=O`, the inhibition at 0.025 µM in the test on T47D [1] and with T47D [6] was less than 20% throughout. Moreover, the inhibition at 0.1 µM in the test on T47D [2] and in the test on T47D [3] was less than 20% each time. In addition, the inhibition result in the test with T47D [4] and in the test on T47D [5] was “Active” each time.
Take `Cc1cn(CC(=O)N(CCNC(=O)CN(CCNC(=O)CN(CCNC(=O)CN(CCNC(=O)CN(CCNC(=O)CN(CCNC(=O)CN(CCNC(=O)CN(CCNC(=O)CN(CCNC(=O)CN(CCNC(=O)CN(CCNC(=O)CN(CCNC(=O)CN(CCNC(=O)CN(CCNC(=O)CN(CCNC(=O)CN(CCNC(=O)CN(CCNC(=O)CN(CCNC(=O)CN(CCNC(=O)CN(CCNC(=O)CN)C(=O)Cn2cnc3c(N)ncnc32)C(=O)Cn2cnc3c(=O)[nH]c(N)nc32)C(=O)Cn2ccc(N)nc2=O)C(=O)Cn2ccc(=O)[nH]c2=O)C(=O)Cn2cnc3c(=O)[nH]c(N)nc32)C(=O)Cn2ccc(=O)[nH]c2=O)C(=O)Cn2ccc(N)nc2=O)C(=O)Cn2ccc(=O)[nH]c2=O)C(=O)Cn2cnc3c(=O)[nH]c(N)nc32)C(=O)Cn2cnc3c(=O)[nH]c(N)nc32)C(=O)Cn2ccc(N)nc2=O)C(=O)Cn2ccc(N)nc2=O)C(=O)Cn2cnc3c(N)ncnc32)C(=O)Cn2cnc3c(=O)[nH]c(N)nc32)C(=O)Cn2ccc(=O)[nH]c2=O)C(=O)Cn2ccc(N)nc2=O)C(=O)Cn2ccc(N)nc2=O)C(=O)Cn2cnc3c(N)ncnc32)C(=O)Cn2ccc(N)nc2=O)CC(=O)NCCN(CC(=O)NCC(=O)O)C(=O)Cn2cc(C)c(=O)[nH]c2=O)c(=O)[nH]c1=O`: the values for the inhibition at 0.025 µM in the test with T47D [1] and with T47D [6] were 34% and 40%, respectively. Also, the inhibition at 0.1 µM came out at 63% in the test with T47D [2] and 87% with T47D [3]. In addition, the inhibition entry with T47D [4] and in the test with T47D [5] was “Active” in each case.
Consider `Cc1cn(CC(=O)N(CCNC(=O)CN(CCNC(=O)CN(CCNC(=O)CN(CCNC(=O)CN(CCNC(=O)CN(CCNC(=O)CN(CCNC(=O)CN(CCNC(=O)CN(CCNC(=O)CN(CCNC(=O)CN(CCNC(=O)CN(CCNC(=O)CN(CCNC(=O)CN(CCNC(=O)CN(CCNC(=O)CN(CCNC(=O)CN(CCNC(=O)CN(CCNC(=O)CN(CCNC(=O)CN(CCNC(=O)CN)C(=O)Cn2cnc3c(N)ncnc32)C(=O)Cn2cnc3c(=O)[nH]c(N)nc32)C(=O)Cn2cnc3c(N)ncnc32)C(=O)Cn2cnc3c(=O)[nH]c(N)nc32)C(=O)Cn2cnc3c(=O)[nH]c(N)nc32)C(=O)Cn2cnc3c(N)ncnc32)C(=O)Cn2cnc3c(=O)[nH]c(N)nc32)C(=O)Cn2cnc3c(=O)[nH]c(N)nc32)C(=O)Cn2cnc3c(N)ncnc32)C(=O)Cn2cnc3c(=O)[nH]c(N)nc32)C(=O)Cn2cnc3c(=O)[nH]c(N)nc32)C(=O)Cn2ccc(N)nc2=O)C(=O)Cn2cnc3c(=O)[nH]c(N)nc32)C(=O)Cn2ccc(=O)[nH]c2=O)C(=O)Cn2ccc(=O)[nH]c2=O)C(=O)Cn2cnc3c(=O)[nH]c(N)nc32)C(=O)Cn2ccc(=O)[nH]c2=O)C(=O)Cn2ccc(=O)[nH]c2=O)C(=O)Cn2cnc3c(N)ncnc32)CC(=O)NCCN(CC(=O)NCC(=O)O)C(=O)Cn2cc(C)c(=O)[nH]c2=O)c(=O)[nH]c1=O`, for which the inhibition at 0.025 µM with T47D [1] and in the test with T47D [6] was less than 20% in each case. The inhibition at 0.1 µM with T47D [2] and with T47D [3] was less than 20% throughout. Further, the inhibition entry with T47D [4] and in the test with T47D [5] was “Active” throughout.

These data come from ChEMBL document CHEMBL1250442, “Inhibiting gene expression at transcription start sites in chromosomal DNA with antigene RNAs” (Nat Chem Biol, 2005).
